Consider 14 compounds from PubChem BioAssay.

The structures appear in SMILES notation. Activity calls are given as the source filed them.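 Rule for the calls, unless noted: active = GFP response above 150% of the DMSO level; inconclusive = fewer than 70 events counted for a yeast strain; inactive = the rest.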

The nature of assay [1]: hit retest on RPL19A-GFP reporter strain – cell-based, S. cerevisiae, flow cytometry, cherry picks, mother/daughter gates, confirmation (AID 2270;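 active = GFP response below 50% of the DMSO control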). Particulars: 3 h, at 10 µM, stronger effect = lower value, 100 = same GFP as DMSO wells. In general terms: In flow cytometry, cells or beads pass a laser one at a time.
Assay [2] can be described thus: yeast TOR pathway reporter LAP4-GFP change – cell-based, cherry picks, flow cytometry, mother/daughter gates, confirmation (AID 2271;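 active = GFP response above 150% of the DMSO control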;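 note: ratio of sample to DMSO plate mean so 100% equals DMSO level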). Conditions: S. cerevisiae LAP4-GFP strain, 3 h, at 10 µM, stronger effect = higher value, 100 means same as DMSO control. The gist of the method:
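System: Alexa 633-stained baker's yeast GFP-fusion strain; quantity: 0.2 OD600 cells; timing: compound exposure 3 h at 30 °C, end-over-end rotation; detection: HT flow cytometry, GFP fluorescence channel; measure: per-gate (all, mother, daughter) GFP response vs DMSO; control set: DMSO-only negative wells, rapamycin 400 ng/mL positive wells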

Assay [3] is described as follows: TOR pathway reporter MEP2-GFP, retest of hits – S. cerevisiae, flow cytometry GFP, cherry picks, confirmation (AID 2272;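 active = GFP response above 150% of the DMSO control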;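 note: ratio of well signal to plate DMSO mean so 100% equals DMSO level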). Particulars: S. cerevisiae MEP2-GFP strain, 3 h, at 10 µM, stronger effect = higher value.
The nature of assay [4]: yeast AGP1-GFP fluorescence change, single-dose – cell-based, flow cytometry, S. cerevisiae, cherry picks, confirmation (AID 2273).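 Note: median GFP channel fluorescence over the whole cell population gate.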 Particulars: S. cerevisiae AGP1-GFP strain, 3 h, at 10 µM.
The nature of assay [5]: TOR pathway CIT2 reporter hit retest – S. cerevisiae, GFP fusion, cherry picks, mother/daughter gates, confirmation (AID 2274). Conditions: S. cerevisiae CIT2-GFP strain, flow cytometry, 3 h, at 10 µM, stronger effect = higher value.
The mark [6] stands for this setting: measured here: daughter cell gate.
Setting [7] is: measured here: mother cell gate.
Where [8] appears, read: measured here: daughter cell gate response.
Setting [9] is: measured here: mother cell gate response.

For `Cc1c(C(=O)NCCSCc2cccc(C(F)(F)F)c2)cnn1-c1ccc(F)cc1`, the GFP response vs DMSO in assay [1] was 102% (inactive); in assay [1] (setting [6]), 103%; in assay [1] (setting [7]) it was 103%; in assay [3], 104% (inactive). Moreover, the figures for the GFP response relative to DMSO in assay [2], in assay [2] (setting [8]) and in assay [2] (setting [9]) were 98.8% (inactive), 96.5% and 98.5%, respectively. The GFP response, % of DMSO is 99.1% (inactive) in assay [4], 108% (inactive) in assay [5], 102% in assay [5] (setting [6]) and 108% in assay [5] (setting [7]).
Consider `CCCc1[nH]nc2c1C(c1ccc(OCCN3CCOCC3)c(OCC)c1)C(C#N)=C(N)O2` (centres undefined), for which the GFP response vs DMSO in assay [1] is 98.4% (inactive); in assay [1] (setting [6]), 98.4%; in assay [1] (setting [7]), 98.9%; in assay [3], 97.8% (inactive). For the same compound, the results for the GFP response relative to DMSO in assay [2], in assay [2] (setting [8]) and in assay [2] (setting [9]) were 90.2% (inactive), 95.6% and 91.1%, respectively. Further, the GFP response, % of DMSO was 97.8% (inactive) in assay [4], 107% (inactive) in assay [5], 105% in assay [5] (setting [6]) and 108% in assay [5] (setting [7]).
Regarding `CCOC(=O)Cc1csc(NC(=O)c2sc3nc4ccc(C)cc4cc3c2N)n1`, the GFP response vs DMSO in assay [1] is 98.8% (inactive); in assay [1] (setting [6]), 98.1%; in assay [1] (setting [7]) it was 100%; in assay [3], 102% (inactive). The GFP response relative to DMSO in assay [2] is 91.4% (inactive); in assay [2] (setting [8]) it was 91%; in assay [2] (setting [9]) it was 95.2%. For the same compound, the GFP response, % of DMSO in assay [4] was 96.7% (inactive); in assay [5], 92.6% (inactive); in assay [5] (setting [6]), 94.8%; in assay [5] (setting [7]) it was 92.3%.
For the compound `O=C1Nc2ccc(Br)cc2/C1=C/C(=O)c1ccc2c(c1)OCO2`, the GFP response vs DMSO is 101% (inactive) in assay [1], 99.4% in assay [1] (setting [6]), 98.9% in assay [1] (setting [7]) and 105% (inactive) in assay [3]. Also, the GFP response relative to DMSO was 125% (inactive) in assay [2], 117% in assay [2] (setting [8]) and 130% in assay [2] (setting [9]). Moreover, the GFP response, % of DMSO in assay [4] is 94.5% (inactive); in assay [5], 101% (inactive); in assay [5] (setting [6]) it was 101%; in assay [5] (setting [7]) it was 96.1%.
As for `Cc1ccc(/C=N\NC(=O)c2cc(OCC(F)(F)F)ccc2OCC(F)(F)F)cc1`, the GFP response vs DMSO is 100% (inactive) in assay [1], 101% in assay [1] (setting [6]), 100% in assay [1] (setting [7]) and 94.1% (inactive) in assay [3]. For the same compound, the GFP response relative to DMSO in assay [2] is 91.5% (inactive); in assay [2] (setting [8]) it was 91.2%; in assay [2] (setting [9]) it was 92.9%. Besides, the GFP response, % of DMSO was 102% (inactive) in assay [4], 105% (inactive) in assay [5], 108% in assay [5] (setting [6]) and 106% in assay [5] (setting [7]).
For the compound `COc1ccc(N2C(=O)CC(Sc3ncn[nH]3)C2=O)c(OC)c1` (centres undefined), the GFP response vs DMSO in assay [1] was 107% (inactive); in assay [1] (setting [6]) it was 112%; in assay [1] (setting [7]), 102%; in assay [3] it was 110% (inactive). The results for the GFP response relative to DMSO in assay [2], in assay [2] (setting [8]) and in assay [2] (setting [9]) were 172% (active), 161% and 167%, respectively. In addition, the GFP response, % of DMSO in assay [4] is 102% (inactive); in assay [5], 109% (inactive); in assay [5] (setting [6]), 115%; in assay [5] (setting [7]), 101%.
Regarding `COc1cc(/C=C2\C(=O)ON=C2c2ccccc2)cc(Br)c1O`, the GFP response vs DMSO in assay [1] was 92.7% (inactive); in assay [1] (setting [6]), 95.6%; in assay [1] (setting [7]), 88.3%; in assay [3], 99.3% (inactive). Moreover, the GFP response relative to DMSO was 114% (inactive) in assay [2], 113% in assay [2] (setting [8]) and 115% in assay [2] (setting [9]). The GFP response, % of DMSO in assay [4] is 92.7% (inactive); in assay [5], 94.4% (inactive); in assay [5] (setting [6]), 95.8%; in assay [5] (setting [7]) it was 89.3%.
`Cc1ccc(-c2nc(NC(=O)c3nn(C)cc3[N+](=O)[O-])sc2C)cc1`: the GFP response vs DMSO in assay [1] is 100% (inactive); in assay [1] (setting [6]), 97.3%; in assay [1] (setting [7]), 101%; in assay [3], 102% (inactive). Further, the GFP response relative to DMSO in assay [2] is 98.7% (inactive); in assay [2] (setting [8]), 97.2%; in assay [2] (setting [9]) it was 101%. Moreover, the GFP response, % of DMSO in assay [4] was 101% (inactive); in assay [5], 96.5% (inactive); in assay [5] (setting [6]), 91.5%; in assay [5] (setting [7]) it was 97.7%.
Turning to `O=C1C=CC(=O)N1N(c1ccccc1)c1ccccc1`, the GFP response vs DMSO in assay [1] is 96.2% (inactive); in assay [1] (setting [6]), 90.7%; in assay [1] (setting [7]) it was 87.1%; in assay [3], 127% (inactive). Moreover, the GFP response relative to DMSO in assay [2] was 209% (active); in assay [2] (setting [8]), 148%; in assay [2] (setting [9]), 208%. In addition, the GFP response, % of DMSO in assay [4] is 114% (inactive); in assay [5], 95.9% (inactive); in assay [5] (setting [6]) it was 88.9%; in assay [5] (setting [7]), 79.8%.
Regarding `CCC(=O)Oc1oc(-c2ccccc2)nc1C=Nc1ccccc1OC`, the GFP response vs DMSO in assay [1] was 102% (inactive); in assay [1] (setting [6]), 102%; in assay [1] (setting [7]) it was 102%; in assay [3] it was 95.2% (inactive). For the same compound, the GFP response relative to DMSO in assay [2] is 105% (inactive); in assay [2] (setting [8]), 94.4%; in assay [2] (setting [9]), 108%. Further, the GFP response, % of DMSO in assay [4] was 95.5% (inactive); in assay [5] it was 90.3% (inactive); in assay [5] (setting [6]) it was 86.9%; in assay [5] (setting [7]) it was 92.6%.
In the case of `Cc1cccc2nc(-c3cccnc3)c(NCCC(C)C)n12`, the GFP response vs DMSO in assay [1] is 98.8% (inactive); in assay [1] (setting [6]), 99.8%; in assay [1] (setting [7]), 99.6%; in assay [3] it was 107% (inactive). Further, the GFP response relative to DMSO in assay [2] is 89% (inactive); in assay [2] (setting [8]), 89.5%; in assay [2] (setting [9]), 92.1%. In addition, the GFP response, % of DMSO in assay [4] is 98.5% (inactive); in assay [5] it was 96.5% (inactive); in assay [5] (setting [6]), 99.7%; in assay [5] (setting [7]) it was 94.4%.
As to `O=S(=O)(c1ccc(Cl)cc1)c1snnc1-c1ccccc1`, the GFP response vs DMSO is 93.7% (inactive) in assay [1], 92.2% in assay [1] (setting [6]), 96.6% in assay [1] (setting [7]) and 98.8% (inactive) in assay [3]. For the same compound, the GFP response relative to DMSO in assay [2] was 126% (inactive); in assay [2] (setting [8]), 123%; in assay [2] (setting [9]) it was 129%. For the same compound, the GFP response, % of DMSO was 102% (inactive) in assay [4], 95.9% (inactive) in assay [5], 92.1% in assay [5] (setting [6]) and 96.7% in assay [5] (setting [7]).
Turning to `CCNC(=O)c1ccccc1-c1nc(-c2ccccc2Cl)no1`, the GFP response vs DMSO in assay [1] was 95.6% (inactive); in assay [1] (setting [6]) it was 94.7%; in assay [1] (setting [7]) it was 95%; in assay [3], 103% (inactive). Moreover, the GFP response relative to DMSO in assay [2] is 104% (inactive); in assay [2] (setting [8]) it was 97.5%; in assay [2] (setting [9]), 104%. Besides, the GFP response, % of DMSO in assay [4] was 98.6% (inactive); in assay [5] it was 98.6% (inactive); in assay [5] (setting [6]), 99.3%; in assay [5] (setting [7]) it was 97.1%.
Turning to `CN1C(=O)c2cccc3c(Cl)ccc(c23)C1=O`, the GFP response vs DMSO was 97.8% (inactive) in assay [1], 95.7% in assay [1] (setting [6]), 98% in assay [1] (setting [7]) and 105% (inactive) in assay [3]. Besides, the GFP response relative to DMSO was 107% (inactive) in assay [2], 107% in assay [2] (setting [8]) and 107% in assay [2] (setting [9]). Moreover, the GFP response, % of DMSO in assay [4] is 92.4% (inactive); in assay [5] it was 97.3% (inactive); in assay [5] (setting [6]) it was 95.6%; in assay [5] (setting [7]), 98.1%.
